Most compounds without a hit are left out; they make up all but 1.9% or so of the library.
TDP2 absorb: human TDP2 enzyme inhibitors, primary screen, biochemical, epi absorbance, recombinant enzyme. Tyrosyl-DNA phosphodiesterase 2 (Homo sapiens), O95551. AID 720702, 2013. actives 0.34% (n = 370,000). T5PNP hydrolysis, p-nitrophenol absorbance 415 nm. inhibition, % at 12.8 µM;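 active means inhibition above the mean of all tested compounds plus 3 SD, set per campaign, cut at about 25% in these data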;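 further: 0% = DMSO with enzyme and 100% = buffer with substrate but no TDP2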
Target sequence (O95551 whole entry, looked up): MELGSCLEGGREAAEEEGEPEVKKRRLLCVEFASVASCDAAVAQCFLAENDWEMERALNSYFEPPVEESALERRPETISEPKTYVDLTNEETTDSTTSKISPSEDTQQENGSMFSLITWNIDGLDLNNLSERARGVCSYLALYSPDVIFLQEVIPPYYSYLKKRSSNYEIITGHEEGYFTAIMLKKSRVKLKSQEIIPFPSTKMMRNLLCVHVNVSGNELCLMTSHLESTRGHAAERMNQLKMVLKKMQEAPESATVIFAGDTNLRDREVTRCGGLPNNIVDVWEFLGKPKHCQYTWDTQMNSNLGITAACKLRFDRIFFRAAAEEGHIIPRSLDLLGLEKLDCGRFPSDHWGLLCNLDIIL
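Test system: Human TDP2 enzyme | Reagent: 5 mM T5PNP | Compound dosing: 12.8 µM single point, 1% DMSO | Incubation: Enzyme reaction with compound for 2 h at 37 °C | Technique: p-Nitrophenol epi absorbance | Read-out: % inhibition relative to enzyme-containing and enzyme-free wells | Benchmarks: High control without enzyme, low control DMSO plus TDP2 | Replicates: Singlicate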
LEDGF integ inh: blockers of LEDGF/p75-dependent integrase strand transfer – biochemical, TR-FRET, high throughput, primary screen. actives 0.64% (n = 370,000). TR-FRET IN-LEDGF/p75 DNA integration, Eu/Cy5. inhibition, % at 3.7 µM. HIV-1 integrase (with human LEDGF/p75);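 active means inhibition above the screen-wide mean plus 3 SD, cut at about 13% in these data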;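 further: signal is the Cy5 over europium emission ratio at 671 and 618 nm; 0% = plate median of compound wells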
MBD2 DNA inh: inhibitors of MBD2 binding to methylated DNA, primary screen, biochemical, TR-FRET, DNA-binding domain, human; Methyl-CpG-binding domain protein 2 (Homo sapiens), Q9UBB5; MBD2 binding to methylated oligonucleotide; inhibition, % at 4.4 µM; actives 0.31% (n = 370,000); AID 686964, 2013; in the data active means inhibition above about 13%
Rin1 Abl inh: inhibitors of Rin1-Abl protein binding, primary screen, biochemical, TR-FRET; Tyrosine-protein kinase ABL1 (Homo sapiens) + Ras and Rab interactor 1 (Homo sapiens), …; actives 0.4% (n = 360,000); AID 588664, 2011; inhibition, % at 7.35 µM; in the data active means inhibition above about 5%, passing the limit was not always enough
UHRF1 MBD2 ctr: UHRF1 methylated DNA binding inhibitors, primary screen, counter-screen for MBD2 inhibitor project, biochemical, TR-FRET, human UHRF1, single concentration | AID 687016, 2013 | UHRF1 binding to methylated oligo | actives 0.75% (n = 370,000) | E3 ubiquitin-protein ligase UHRF1 (Homo sapiens), Q96T88 | inhibition, % at 4.4 µM; in the data active means inhibition above about 21%;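 further: UHRF1 SRA domain binding a hemimethylated CpG hairpin DNA probe; 0% = median of test compound wells and 100% = reference inhibitor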
TDP2 confirm: human TDP2 enzyme inhibitors, retest, confirmation, biochemical, epi absorbance, recombinant enzyme; shares compounds with TDP2 absorb; absorbance read-out; inhibition, % at 12.8 µM; actives 22% (n = 1,100); AID 743263, 2014; in the data active means inhibition above about 25%;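 further: 0% = vehicle with enzyme and 100% = no enzyme buffer only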
Active calls of the source: *; . = no result shown.

SMILES | TDP2 absorb | LEDGF integ inh | MBD2 DNA inh | Rin1 Abl inh | UHRF1 MBD2 ctr | TDP2 confirm
CCOc1ccc(CCNC(=O)c2cc3sccc3n2Cc2ccccc2)cc1OCC | 9.0 | 2.6 | -2.8 | . | -3.8 | .
O=C1Nc2ccc(Br)cc2/C1=C/C(=O)c1ccccc1 | 10.0 | -0.1 | -7.9 | 3.1 | -1.3 | .
CCc1ccc(CN(C)Cc2nc(-c3cccc(Cl)c3)no2)nc1 | 27.6* | 5.4 | 0.8 | -0.7 | -0.4 | 4.0
Cc1cc(-c2ccccc2)nc2oc(C(=O)NN)c(N)c12 | 30.2* | -1.5 | -1.6 | -2.2 | -9.1 | 6.1
CSc1ccc(CN(C)CC(=O)Nc2c(F)cccc2F)cc1 | 28.7* | -0.6 | -0.4 | 0.9 | -0.4 | 19.8
Cc1ccc(NC(=O)c2ncn(CC(=O)NCC(C)c3ccccc3)n2)cc1C (configuration not stated) | -10.3 | -1.2 | 1.0 | 1.2 | 2.3 | .
COCOCCn1cc(CN2CCS(=O)(=O)N(Cc3ccc(-c4ccncc4)cc3)C(C(C)C)C2=O)nn1 (configuration not stated) | 2.0 | -0.8 | -1.1 | -2.6 | -1.5 | .
COc1ccc2noc3c2c1C(=O)c1ccccc1-3 | 38.3* | 9.4 | -7.0 | -18.9 | -8.4 | 30.4*
CC(C)(C)c1ccc(C(=O)NCCCNC(=O)c2ccco2)cc1 | 27.6* | -0.2 | -1.6 | -1.3 | -1.0 | -8.7
O=C(Nc1cccc(F)c1)OCCN1CCCC12CCC(c1ccccc1)CC2 (configuration not stated) | 0.8 | -0.6 | -5.0 | . | -1.3 | .
COc1ccc(CNc2nc3nc(-c4ccccc4)cc(=O)n3[nH]2)cc1OC | 32.6* | -2.3 | 6.0 | -0.4 | 2.7 | 6.7
COC(=O)c1ccc2nc(-c3ccc(Cl)cc3)c(Cc3cccc(Cl)c3)n2c1 | 9.4 | 2.5 | 4.7 | . | 3.8 | .
CN(C)/C=C1\N=C(c2ccccc2)OC1=O | -2.4 | -0.3 | -3.3 | -2.2 | 1.9 | .
O=C(CNS(=O)(=O)c1ccccc1)N1CCN(c2ccccc2)CC1 | 7.4 | -3.0 | 1.3 | 0.9 | 2.6 | .
Cc1[nH]n(-c2ccc(Cl)cc2)c(=O)c1/C=N/c1nnc(-c2ccccc2)s1 | 37.3* | 2.0 | -6.0 | -0.8 | -3.4 | 19.7
CN(CCOc1ccccc1)CC(=O)Nc1ccc(S(=O)(=O)N2CCCC2)cc1 | 30.0* | -0.3 | 11.1 | 0.3 | 24.6* | -4.6
CCOC(=O)C1CCCN(Cc2ccccc2C)C1 (configuration not stated) | 18.7 | -1.4 | -0.2 | -0.8 | 1.0 | .
N#CC1=C(S)N(c2ccccc2)C(c2ccc(-c3cc(Cl)ccc3Cl)o2)NC1=O (configuration not stated) | -5.8 | -2.3 | 3.9 | -2.3 | -1.7 | .
CC(=O)c1ccc(OCc2cc(C(=O)NC(C)Cc3ccccn3)no2)cc1 (configuration not stated) | 30.0* | 0.9 | 1.8 | 8.7 | -2.3 | 4.8
CCOc1ccc(CCNC(=O)CN2C(=O)CCSc3ccccc32)cc1OCC | -0.6 | -6.4 | 0.0 | 6.3 | -0.9 | .
CC1(C)OC(=O)C2=C(C[C@@H](CCc3ccccc3)O[C@@H]2c2ccc(Cl)cc2)O1 | -1.9 | -2.4 | 0.3 | . | 1.8 | .
COc1ccc(CNCCCC(=O)Nc2c(Cl)ccc(C)c2Cl)cc1OC | 29.5* | 2.5 | 2.0 | 3.8 | -0.5 | 8.2
N#Cc1ccccc1NC(=O)CSc1n[nH]c(-c2ccco2)n1 | 32.3* | -1.6 | 2.7 | -0.7 | -6.8 | -0.1
COC(=O)c1ccccc1-c1ccc(C(c2c(C)[nH][nH]c2=O)c2c(C)[nH][nH]c2=O)o1 | 78.4* | 11.7 | -0.1 | 8.1 | 13.5 | 35.7*
NC(N)=NS(=O)(=O)c1ccc(NC(=S)NC(=O)/C=C/c2ccco2)cc1 | 21.0 | 7.0 | 0.2 | -3.5 | 3.1 | .
SMILES | TDP2 absorb | LEDGF integ inh | MBD2 DNA inh | Rin1 Abl inh | UHRF1 MBD2 ctr | TDP2 confirm
CC(=O)Nc1sc2c(c1-c1cc3ccccc3o1)CCNC2 | 4.8 | -0.5 | -0.7 | . | -16.0 | .
O=C1NC(=O)/C(=C/c2ccc(-c3cc(C(=O)O)ccc3Cl)o2)S1 | 32.5* | 6.6 | 0.6 | 0.4 | 10.6 | 15.7
O=C(CSc1nnc(-c2ccc(Cl)cc2)n1C1CCCCC1)NN=Cc1c(O)ccc2ccccc12 | -2.2 | -0.5 | -3.4 | . | -0.8 | .
Cc1ccc(NC(=O)OC2CC3CC2[C@H]2CCCCN2C3)cc1 (some centres not stated) | 4.0 | -1.1 | -2.0 | . | -0.2 | .
COc1ccc(S(=O)(=O)N2CCC(C(=O)NCc3ccncc3)CC2)cc1 | 25.7* | 0.0 | -1.8 | 1.6 | 5.9 | 0.7
C#CCN(C)Cc1ccccc1 | 15.7 | 0.5 | 3.2 | -1.2 | -0.4 | .
Cc1[nH]n(-c2ccccc2)c(=O)c1C=NCc1ccncc1 | 26.8* | 1.4 | -7.5 | -1.2 | -5.7 | 3.0
N#Cc1c(NC(=O)c2ccc(Br)o2)n(-c2ccccc2)c2nc3ccccc3nc12 | 27.9* | 7.1 | -1.0 | 7.7* | 6.1 | 59.6*
CCCCC(=O)Nc1nnc(SCC(=O)NC2CC2)s1 | 39.1* | 4.2 | -2.7 | 0.8 | -1.7 | 2.8
Cc1nonc1NC(=O)CSc1nc(CCC2CCCC2)nc2ccccc12 | 25.0* | 0.4 | -5.4 | -4.0 | 0.8 | -0.3
Cn1c(-c2ccccc2)cnc1NCc1ccccc1 | 29.2* | -0.2 | 3.0 | 0.0 | -0.1 | -4.9
Nc1c(S(=O)(=O)c2cccs2)c2nc3ccccc3nc2n1Cc1ccccc1 | 43.9* | 6.2 | 5.0 | -2.7 | 8.8 | 3.6
COc1cc2c(cc1NC(=O)CSc1nnc(-c3ccccc3C)n1Cc1ccco1)oc1ccccc12 | -10.6 | 0.6 | -4.0 | . | 0.9 | .
Cc1[nH]n(-c2ccccc2)c(=O)c1C(C[N+](=O)[O-])c1ccc(F)cc1 (configuration not stated) | 37.6* | 2.6 | -2.6 | 0.1 | -7.2 | 20.1
CN(C(=O)/C=C/c1ccc2c(c1)OCO2)c1ccccc1 | -8.4 | -5.5 | 6.7 | -2.9 | 14.7 | .
COC(=O)C1CN(Cc2ccccc2)CCS(=O)(=O)N1Cc1cccc(Cl)c1 (configuration not stated) | -7.7 | 1.2 | -4.3 | . | 1.1 | .
CC(C)CCNC(=O)[C@H](Cc1ccccc1)N1Cc2ccccc2C1=O | 34.3* | -1.3 | 1.1 | -0.3 | -0.3 | 5.2
Brc1ccccc1OCCN1CCOCC1 | 25.6* | 2.7 | -3.6 | 1.1 | -2.3 | 3.5
Cc1ccccc1OCC(=O)NCCc1nc2ccccc2[nH]1 | -3.8 | 1.1 | -2.5 | -1.5 | 0.7 | .

High-throughput results (PubChem)
